In ChEMBL document CHEMBL1122098, “2-Amino-4,7-dimethoxyindan derivatives: synthesis and assessment of dopaminergic and cardiovascular actions” (1982):

Columns and labels:
Type in all cases: functional
[1] = species on record: Felis catus; experiment: Tested for the inhibition of cardioaccelerator nerves in cat; details: read-out: ID50 (the source's name)
Method in brief: (§1)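 Cats 2-4 kg, either sex, anesthetized with pentobarbital sodium 30 mg/kg ip, pretreated with atropine sulfate 0.2 mg/kg iv. Compounds in saline given as iv bolus via femoral catheter. Blood pressure and heart rate recorded. Right cardioaccelerator nerve stimulated at 2 Hz, 5-ms pulses, 20–25 V supramaximal; inhibition of the positive chronotropic response measured, with ED50 calculated. Haloperidol 100 µg/kg iv given beforehand for blockade.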

[2] = Tested for the ratio between rat rotation and the potency to apomorphine
Method in brief: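 Rats with unilateral substantia nigra 6-hydroxydopamine lesions (6 µg in 3 µl). HCl salts in saline given sc, screened at 2 mg/kg; contralateral turns recorded automatically for at least 1 h as turns per hour. Dose-response curves used 4-5 animals; potency ratio to apomorphine with 95% CI calculated over 60 min after dosing.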

[3] = system: Felis catus; experiment: Tested for the change in heart rate after administration in cat; method in brief: as §1
[4] = species on record: Rattus norvegicus; experiment: Tested for the alteration in rat CNS transmitter synthesis by […] of 5-HTP from olfactory tubercle; set-up: concentration or dose not given beside the values
Method in brief: (§2)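 Rat in vivo synthesis-index model (Carlsson): test compound 4.0 mg/kg sc given 30 min before GBL 750 mg/kg ip in distilled water; apomorphine 4.0 mg/kg sc 5 min before GBL. Five min after GBL, NSD 1015 100 mg/kg ip in saline; decapitation 30 min later. Dopa in caudate nucleus and 5-HTP in olfactory tubercle measured, expressed as percent of saline+GBL control; p < 0.05 criterion.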

[5] = system: Felis catus; experiment: Tested for the percent change in blood pressure after administration in cat; method in brief: as §1
[6] = species on record: Rattus norvegicus; experiment: Tested for the alteration in rat CNS transmitter synthesis by […] of Dopa from caudate nucleus; set-up: concentration or dose not given beside the values; method in brief: as §2

| Compound | ED50 [1] [µmol/kg] | Ratio [2] | HR [3] [beats min-1] | Control [4] [%] | BP change [5] [%] | Control [6] [%] |
| --- | --- | --- | --- | --- | --- | --- |
| COc1ccc(OC)c2c1CC(N)C2 | 1.55 | 8.7 | 0 | 109.7 | 6.3 | 94 |
| CN1CCc2cccc3c2[C@H]1Cc1ccc(O)c(O)c1-3 [APOMORPHINE] | 0.103 | 1 |  |  |  | 18.3 |
| CCCNC1Cc2c(OC)ccc(OC)c2C1 | 1.1 | 7.4 | -3.2 | 104.7 | 0.7 | 79.1 |
| CNC1CCc2c(OC)ccc(OC)c2C1 (configuration not stated) |  | 3.9 |  | 33.2 |  | 103.8 |
| COc1ccc(OC)c2c1CC(N(C)C)C2 | 1.16 | 0.019 | 3.2 |  | 51.8 |  |
| CCCN(CCC)C1Cc2c(OC)ccc(OC)c2C1 | 0.107 | 0.13 | -6.4 | 51.5 | -16.6 | 31.8 |
| CNC1Cc2c(OC)ccc(OC)c2C1 | 1.23 | 8.2 | 2.5 | 94.7 | 28.1 | 67.9 |
| COc1ccc(OC)c2c1CC(NC(C)C)C2 | 1.1 |  | 0 |  | 3.8 |  |
